Source: PubChem BioAssay (Broad Institute)
GASC1 inh – KDM4C (human) demethylase inhibition; inhibition, % at 12.5 µM; Q9H3R0; actives 0.15% (n = 96,000); GST-KDM4C 2-372, H3K9me3 peptide, LANCE TR-FRET; AID 720574;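 active = mean replicate inhibition above about 25%, with at least 55% of replicates also reaching it, limit read from the data, passing the limit was not always enough; inconclusive = only one of those two conditions met; inactive = neither condition met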
Target sequence (Q9H3R0 2-372 limits assumed): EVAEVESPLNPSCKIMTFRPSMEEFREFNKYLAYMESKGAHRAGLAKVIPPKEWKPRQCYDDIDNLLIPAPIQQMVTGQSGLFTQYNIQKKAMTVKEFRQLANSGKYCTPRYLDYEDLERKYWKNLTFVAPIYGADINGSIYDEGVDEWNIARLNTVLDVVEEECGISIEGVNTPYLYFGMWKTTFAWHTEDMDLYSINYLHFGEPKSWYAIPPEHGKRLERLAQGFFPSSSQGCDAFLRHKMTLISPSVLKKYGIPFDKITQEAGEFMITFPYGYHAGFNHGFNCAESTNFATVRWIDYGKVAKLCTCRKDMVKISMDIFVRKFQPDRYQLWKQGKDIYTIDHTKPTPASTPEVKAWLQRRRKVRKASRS
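reagent = H3K9me3 peptide substrate, Fe(II), 2-oxoglutarate | system = GST-tagged GASC-1 (JMJD2C) catalytic fragment, aa 2-372 | amount = enzyme final amount 10 nM | read-out = Fall in 671/618 emission ratio as inhibition | medium = HEPES buffer, pH 7.5, plus ascorbate | schedule = 30 min reaction, 60 min detection, RT | measured by = LANCE TR-FRET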
T cruzi growth-1 – T. cruzi proliferation inhibition; T. cruzi beta-gal in NIH3T3, GalScreen luminescence, 90 h; inhibition, % at 8.34 µM; actives 5.9% (n = 77,000);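 active = mean inhibition above about 93%, with at least 55% of replicates each passing it, limit read from the data, passing the limit was not always enough; inconclusive = only one of those two conditions holds; inactive = neither condition holds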
IDH1 R132H inh – blocks human IDH1 R132H reductase activity. diaphorase/resazurin fluorescence, 60 min. inhibition, % at 10 µM. actives 0.18% (n = 70,000). AID 624101; in the data active = inhibition above about 34%; inconclusive = no clear call, values can overlap the other calls; inactive = below about 11%;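 also: 0% = DMSO and 100% = no enzyme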
T cruzi growth-2 – inhibitors of T. cruzi proliferation; shares compounds with T cruzi growth-1; T. cruzi beta-gal in NIH3T3, GalScreen luminescence, 90 h; inhibition, % at 8.35 µM; actives 72% (n = 5,600); AID 651739;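 active = mean replicate inhibition above about 95% and at least 55% of replicates individually reaching it, limit read from the data; inconclusive = only one of the two criteria is met; inactive = neither criterion is met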
T cruzi growth-3 – blocks T. cruzi growth in NIH3T3 host cells. inhibition, % at 2.09 µM. actives 21% (n = 5,600). AID 651740. shares compounds with T cruzi growth-1. T. cruzi beta-gal in NIH3T3, GalScreen luminescence, 90 h;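 active = mean inhibition above about 95%, with at least 55% of replicates also reaching it, limit read from the data; inconclusive = meets just one of the two conditions; inactive = meets neither condition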;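 also: plate controls were neutral control median for no effect and positive control median for full effect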
NIH3T3 tox – kills mouse NIH/3T3 fibroblasts. shares compounds with T cruzi growth-1. cytotoxicity (signal decrease), % at 8.35 µM. NIH/3T3 viability, CellTiter-Glo ATP luminescence, 90 h. actives 14% (n = 5,600). AID 651742;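 active = mean signal decrease across replicates above about 35% based on untreated-well scatter, with enough replicates individually passing, limit read from the data; inconclusive = no rule stated though some were filed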;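 also: 0% = median of neutral control wells and 100% = median of positive control wells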
NIH3T3 tox 2 – NIH/3T3 (mouse) viability loss; inhibition, % at 24.9 µM; shares compounds with T cruzi growth-1; actives 56% (n = 5,600); NIH/3T3 viability, CellTiter-Glo ATP luminescence, 90 h;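 active = mean loss of cell viability signal at or above a set limit, and enough replicates individually reaching it; inconclusive = meets only the mean limit or only the replicate share; inactive = meets neither condition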;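 also: 0% = median of neutral control wells and 100% = median of positive control wells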
Numbers without * were called inactive; ? = inconclusive; · = no result given. Many of the other results were omitted from the sample, so hits are more common in it than they were.

SMILES	GASC1 inh	T cruzi growth-1	IDH1 R132H inh	T cruzi growth-2	T cruzi growth-3	NIH3T3 tox	NIH3T3 tox 2
N#C[C@H]1[C@@H](c2ccc(C3=CCCCC3)cc2)[C@@H](CO)N1C(=O)Nc1ccccc1F	1	69	-1	·	·	·	·
CO[C@H]1CN(C)C(=O)c2cc(NS(C)(=O)=O)ccc2OC[C@H](C)NC[C@@H]1C	0	23	0	·	·	·	·
C[C@@H]1CCCCO[C@H](CN(C)S(C)(=O)=O)[C@H](C)CN([C@@H](C)CO)C(=O)c2cc(NC(=O)C3CCCCC3)ccc2O1	0	57	·	·	·	·	·
C[C@@H]1CN([C@H](C)CO)C(=O)CCCn2nncc2CO[C@@H]1CN(C)C(=O)c1cc(-c2ccccc2)on1	0	-16	-2	·	·	·	·
CN1c2ccc(-c3cccc(C#N)c3)cc2[C@@H]2[C@@H](CCN2S(=O)(=O)c2ccccc2)[C@@H]1CO	-4	116*	·	99*	85	51*	14
COc1ccc(CN(C)C[C@H]2OCCCC[C@@H](C)Oc3ccc(NC(=O)Nc4cccc5ccccc45)cc3C(=O)N([C@@H](C)CO)C[C@H]2C)cc1	-7	122	·	·	·	·	·
COc1cccc(-c2ccc3c(c2)[C@H]2[C@H](CCN2S(=O)(=O)c2ccc(F)cc2)[C@@H](CO)N3C)c1	-4	88	·	·	·	·	·
O=C(c1ccccc1)N1CC(=O)N2[C@H](C1)[C@H](c1ccc(-c3ccccc3)cc1)[C@@H]2CO	1	·	·	·	·	·	·
C[C@@H]1CN([C@@H](C)CO)C(=O)c2cc(-c3cccc(C#N)c3)cnc2O[C@@H]1CN(C)C(=O)c1ccccn1	-1	-8	0	·	·	·	·
C[C@H]1CN([C@@H](C)CO)S(=O)(=O)c2ccc(C#CC3CCCC3)cc2O[C@H]1CN(C)Cc1cncnc1	0	·	-1	·	·	·	·
CCN(CC(N)=O)S(=O)(=O)c1ccc(OC)cc1	·	·	0	·	·	·	·
O=C(Nc1cccc(Cl)c1)N[C@@H]1CC[C@@H](CCNC(=O)C2CCC2)O[C@H]1CO	-1	·	0	·	·	·	·
Cc1noc(C)c1S(=O)(=O)Nc1ccc2c(c1)C(=O)N([C@H](C)CO)C[C@@H](C)[C@@H](CN(C)Cc1ccc3c(c1)OCO3)OCCCC[C@H](C)O2	-1	104*	·	110*	65	10	34*
CCS(=O)(=O)N1CCCCN2[C@H](C1)[C@@H](c1ccc(-c3ccccc3)cc1)[C@@H]2CO	0	68	·	·	·	·	·
Cc1cccc(-c2ccc([C@@H]3[C@@H](CO)N4C(=O)CN(C(=O)c5ccc6c(c5)OCO6)C[C@H]34)cc2)c1	-1	·	·	·	·	·	·
C[C@@H]1CCCCO[C@H](CN(C)C(=O)CCCN(C)C)[C@@H](C)CN([C@H](C)CO)C(=O)c2cc(N(C)C)ccc2O1	2	80	-1	·	·	·	·
C[C@@H]1CCCCO[C@@H](CN(C)C(=O)Nc2cccc3ccccc23)[C@@H](C)CN([C@H](C)CO)C(=O)c2cc(NC(=O)Nc3cccc4ccccc34)ccc2O1	-2	-21	2	·	·	·	·
COc1ccccc1-c1ccc2c(c1)O[C@@H](CN(C)S(=O)(=O)c1ccccc1)[C@@H](C)CN([C@@H](C)CO)S2(=O)=O	·	80*	·	101*	99*	?	42*
CCCC#Cc1ccc([C@@H]2[C@@H](CO)N(C(=O)CN3CCOCC3)[C@H]2C#N)cc1	-1	?	·	·	·	·	·
C[C@H](CO)N1C[C@H](C)[C@@H](CN(C)S(=O)(=O)c2ccc(F)cc2)Oc2cc(C#Cc3ccc(F)cc3)ccc2S1(=O)=O	-2	107*	-2	100*	109*	28	65*
O=C(C1CCCO1)N1CCN(C(=S)Nc2ccc(S(=O)(=O)Nc3ncccn3)cc2)CC1 (configuration not stated)	·	·	-1	·	·	·	·
Cc1noc(C)c1NC(=O)Nc1ccc2c(c1)CC(=O)N([C@@H](C)CO)C[C@@H](C)[C@H](CN(C)C(=O)Nc1c(C)noc1C)O2	1	52	0	·	·	·	·
CC(C)C#Cc1ccc2c(c1)O[C@@H](CN(C)C(=O)c1ccncc1)[C@@H](C)CN([C@@H](C)CO)S2(=O)=O	-2	102*	·	100*	?	23	45*
CC(C)NC(=O)N(C)C[C@H]1Oc2ccc(NC(=O)CCCCCC(=O)Nc3ccccc3N)cc2C(=O)N([C@H](C)CO)C[C@@H]1C	-1	5	0	·	·	·	·
C[C@@H]1CN([C@H](C)CO)C(=O)c2cccc(NC(=O)c3ccncc3)c2O[C@H]1CN(C)Cc1ccc(C(=O)Nc2ccccc2N)cc1	17	100*	·	107*	91	3	25
SMILES	GASC1 inh	T cruzi growth-1	IDH1 R132H inh	T cruzi growth-2	T cruzi growth-3	NIH3T3 tox	NIH3T3 tox 2
C[C@@H]1CN([C@H](C)CO)S(=O)(=O)c2ccc(C#CC3(O)CCCC3)cc2O[C@H]1CN(C)C(=O)Nc1ccc(F)cc1	-1	-57	0	·	·	·	·
Cc1noc(C)c1S(=O)(=O)N(C)C[C@@H]1OCCCC[C@@H](C)Oc2ccc(NS(=O)(=O)c3ccc(F)cc3)cc2C(=O)N([C@@H](C)CO)C[C@@H]1C	0	56	2	·	·	·	·
COc1cccc(CN(C)C[C@H]2OCc3ccccc3-c3ccccc3C(=O)N([C@@H](C)CO)C[C@H]2C)c1	-1	?	-2	87	11	6	-10
Cc1cccc(S(=O)(=O)N(C)C[C@@H]2OCc3ccccc3-c3c(n(C)c4ccccc34)C(=O)N([C@@H](C)CO)C[C@H]2C)c1	-1	65	·	·	·	·	·
C[C@@H]1CN([C@@H](C)CO)C(=O)c2c(c3ccccc3n2C)-c2ccccc2CO[C@H]1CN(C)Cc1ccc(F)cc1	-3	·	·	·	·	·	·
C[C@H]1CCCCO[C@@H](CN(C)C(=O)Nc2ccc(C(F)(F)F)cc2)[C@@H](C)CN([C@@H](C)CO)C(=O)c2cc(NC(=O)Nc3ccc(C(F)(F)F)cc3)ccc2O1	-1	126*	·	109*	111*	-7	6
C[C@@H]1CN([C@H](C)CO)S(=O)(=O)c2ccc(C#Cc3cccnc3)cc2O[C@@H]1CN(C)CC1CC1	-2	-35	6	·	·	·	·
Cn1cnc(S(=O)(=O)N2CCCCN3[C@H](CO)[C@H](c4ccc(C#CC5CCCC5)cc4)[C@@H]3C2)c1	0	107*	·	?	29	29	33*
Cc1ccc(S(=O)(=O)Nc2cccc3c2O[C@H](CN(C)Cc2ccncc2)[C@@H](C)CN([C@@H](C)CO)C3=O)cc1	0	55	5	·	·	·	·
C[C@H]1CN([C@@H](C)CO)C(=O)c2cc(NS(=O)(=O)c3ccc(Cl)cc3)ccc2O[C@@H]1CN(C)Cc1ccc(C(F)(F)F)cc1	-1	?	3	111*	70	23	103*
O=C(NC1CCCC1)N1CC(=O)N2[C@@H](CO)[C@@H](c3ccc(-c4cccnc4)cc3)[C@@H]2C1	1	·	·	·	·	·	·
Cn1cnc(S(=O)(=O)N2CCCCN3[C@H](C2)[C@H](c2ccc(C#CC4CCCC4)cc2)[C@@H]3CO)c1	-1	32	·	·	·	·	·
COc1ccccc1-c1cn(CC[C@@H]2CC[C@@H](NS(=O)(=O)c3ccccc3C)[C@@H](CO)O2)nn1	0	·	-1	·	·	·	·
